Screens deposited in PubChem BioAssay by Johns Hopkins Ion Channel Center.
Most compounds without a hit are left out; they make up all but 3.1% or so of the library.
KCNK9 block: KCNK9 potassium channel inhibitors, primary screen, HEK293 cells, thallium flux | Potassium channel subfamily K member 9 (Homo sapiens), Q9NPC2 | hit rate 1.2% among 310,000 | FluxOR thallium flux fluorescence; active compounds read low | B-score at 10 µM | AID 488922, 2010;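 active = ratio B-score over 3 SD below the library mean, with starting fluorescence within 5 SD of its mean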;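 also: negative B-score means less thallium flux so channel inhibition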
hERG rescue: hERG rescue from dofetilide block, primary screen, cell-based, CHO-hERG, FluxOR thallium flux, dofetilide IC70. dofetilide IC70 present. AID 1511, 2009. activation (rescue from dofetilide block), less the hit threshold, % at 10 µM. Voltage-gated inwardly rectifying potassium channel KCNH2 (Homo sapiens), Q12809. hit rate 0.51% among 310,000;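 active = activation above the mean of controls blocked by dofetilide plus 5 SD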;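 also: thallium influx through hERG after potassium depolarization seen as dye fluorescence rise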
KCNQ1 act: potentiators or activators of KCNQ1 channel, primary screen, cell-based, thallium flux, high-throughput; CHO-K1 KCNQ1, thallium flux FluxOR fluorescence; active compounds read high; Potassium voltage-gated channel subfamily KQT member 1 (Homo sapiens), P51787; hit rate 0.35% among 310,000; AID 2648, 2010; B-score at 10 µM;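 active = fluorescence ratio B-score, a plate-corrected score, at least three library SD, with initial intensity B-score within 5 SD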
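assay system = CHO-K1 cells stably expressing KCNQ1 | medium = assay buffer, equal DMSO in all wells | timing = 37 °C overnight plating, 90-min dark dye load, 20-min compound pretreatment | measured by = kinetic FluxOR thallium fluorescence, 10-s 1-Hz baseline, 110-s post-stimulus read | measure = fluorescence change relative to baseline, converted to B score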
KCNQ1 block: inhibitors of human KCNQ1 channel, primary screen, cell-based, thallium flux, high-throughput. Potassium voltage-gated channel subfamily KQT member 1 (Homo sapiens), P51787. CHO-K1 KCNQ1, FluxOR thallium flux fluorescence; active compounds read high. B-score at 10 µM. hit rate 1.3% among 310,000. AID 2642, 2010;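 active = compounds whose thallium flux B-score, printed positive for inhibition, exceeds three library SD while starting fluorescence stays within three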;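 also: channel opened by potassium depolarization with thallium stimulus after 20 min compound exposure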
KCNK3 block: human KCNK3 channel inhibitors, primary screen, CHO cells, FluxOR thallium flux, B-score. FluxOR fluorescence; active compounds read low. B-score at 10 µM. hit rate 0.84% among 340,000. AID 602410, 2012;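 active = B-score under library mean minus 4 SD, starting fluorescence ratio at most library mean plus 5 SD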;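 also: more negative B-score means stronger inhibition of thallium flux through KCNK3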
KCNK9 inh conf: KCNK9 potassium channel inhibitors, confirmation, HEK293 cells, thallium flux, duplicate. shares compounds with KCNK9 block. FluxOR thallium flux fluorescence. inhibition, % at 10 µM. hit rate 43% among 4,900. AID 492992, 2010;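 active = thallium signal inhibited by more than 5 SD of the compound-free buffer control wells, on both duplicate plates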
Kir2-1 spec: mouse Kir2.1 channel inhibition, confirmation, selectivity assay for KCNK9 modulator project, cell-based, HEK293, thallium flux; hit rate 4% among 4,900; AID 492993, 2010; Kir2.1 cells, FluxOR thallium flux fluorescence; inhibition, % at 10 µM; shares compounds with KCNK9 block;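 active = thallium signal drop more than 5 SD beyond the mean of the no-compound control wells, seen in both duplicate plates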;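 also: signal is fluorescence rise after thallium addition divided by baseline fluorescence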
Target sequence (P35561 whole entry, looked up): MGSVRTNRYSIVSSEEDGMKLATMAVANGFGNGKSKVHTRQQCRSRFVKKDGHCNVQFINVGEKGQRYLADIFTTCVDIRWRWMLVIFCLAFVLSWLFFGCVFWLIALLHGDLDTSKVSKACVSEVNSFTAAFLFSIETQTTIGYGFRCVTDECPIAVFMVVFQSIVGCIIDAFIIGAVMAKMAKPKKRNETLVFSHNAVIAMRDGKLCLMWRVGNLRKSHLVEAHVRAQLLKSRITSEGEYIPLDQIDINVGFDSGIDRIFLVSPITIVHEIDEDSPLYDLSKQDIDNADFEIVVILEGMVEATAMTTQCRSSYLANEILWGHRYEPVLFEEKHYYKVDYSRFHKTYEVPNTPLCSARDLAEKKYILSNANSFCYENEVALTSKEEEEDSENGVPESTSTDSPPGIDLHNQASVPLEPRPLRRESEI
KCNK9 uninduced: thallium flux in non-induced HEK293 cells, confirmation, counter-screen for KCNK9 inhibitor project, cell-based, second counter screen, non-induced KCNK9-HEK293 | shares compounds with KCNK9 block | FluxOR thallium flux | inhibition, % at 10 µM | hit rate 40% among 4,900 | AID 492997, 2010;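 active = thallium signal drop beyond 5 SD of the untreated control mean, on both duplicate plates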
Of the large screens only hits and unclear results are named; the others gave an inactive call (follow-up assays come after a bar, where shown).

Cc1ccc(S(=O)(=O)Nc2ccc3c(c2)nc(CCN2CCCC2)n3C)cc1	none
Cc1cc(C2=CC(C)(c3cc(C)oc3C)Nc3nc(C(F)(F)F)nn32)c(C)o1 (stereo unspecified)	none (no result: KCNK3 block)
CN(Cc1ccc(C(F)(F)F)cc1)C(=O)C1CCC(=O)N(C2CC2)C1 (stereo unspecified)	none
COCCNC(=O)CN(c1ccc(F)cc1)S(=O)(=O)c1ccc2c(c1)OCCO2	none
O=C(N/N=C/c1c(O)n(-c2ccc(Cl)cn2)c(=O)c2ccccc12)C1CC1	none
CC(=O)c1cccc(NCC(=O)Nc2cccc(S(=O)(=O)N3CCCCC3)c2)c1	none
CCOC(=O)c1c(Cc2cccc(Cl)c2)c[nH]c1C	KCNK9 block -10, KCNQ1 block 6 | KCNK9 inh conf 68% | Kir2-1 spec inactive | KCNK9 uninduced 28%
CN(CC(=O)Nc1ccccc1Oc1ccccc1)Cc1ccccc1F	KCNK9 block -13 | KCNK9 inh conf 78% | Kir2-1 spec 47% | KCNK9 uninduced 42%
CCC(C)(C)c1ccc(OCCCC[n+]2cccc(C)c2C)c(C(C)(C)CC)c1	KCNK9 block -11.6 | KCNK9 inh conf 56.5% | Kir2-1 spec 46.0% | KCNK9 uninduced inactive
CCC(=O)N1C(Cc2ccccc2)COC1(C)C (stereo unspecified)	none
COc1ccccc1NC(=O)CN(c1ccc(C23CC4CC(CC(C4)C2)C3)cc1)S(C)(=O)=O	none | KCNK9 inh conf inactive | Kir2-1 spec inactive | KCNK9 uninduced inactive
Cc1ccc(C)c(-n2c(C)cc(/C=N/NC(=O)c3c(C)nc4cc(C)ccn34)c2C)c1	none
COc1cc(OC)cc(C(=O)NC(C(=O)NNC(=O)CN(C)S(=O)(=O)c2ccc(C)cc2)C(C)C)c1 (stereo unspecified)	none (no result: KCNK9 block, hERG rescue, KCNQ1 act, KCNQ1 block)
NC(=S)N=Nc1c(O)n(Cc2ccccc2)c2ccccc12	none
Cc1ccc(NC(=O)Cn2cc(C=O)c3ccccc32)cc1C	none
CSc1ccc(C(=O)N2CCc3ccc(NC(=O)c4ccccn4)cc3C2)cc1	none
CC(=O)c1ccc(S(=O)(=O)N2CCN(CC(=O)NC(=O)NC3CCCCC3)CC2)cc1	none (no result: KCNK9 block, hERG rescue, KCNQ1 act, KCNQ1 block)
O=C(NCc1ccco1)/C(=C\c1ccc(F)cc1)NC(=O)c1ccco1	none
O=S(=O)(c1ccccc1)N1CCN(Cc2c(O)ccc3ccccc23)CC1	none (no result: KCNK9 block, hERG rescue, KCNQ1 act, KCNQ1 block)
CCN(c1cccc(C)c1)S(=O)(=O)c1c(C)[nH]c(=O)[nH]c1=O	none
CC(=O)C[C@H]1c2cc(C(F)(F)F)ccc2S(=O)(=O)N1c1ccccc1	none
COc1ccc(NC2CCCN(C(=O)c3ccc(OC)o3)C2)cc1 (stereo unspecified)	none | KCNK9 inh conf inactive | Kir2-1 spec inactive | KCNK9 uninduced inactive
O=C(CSc1nc(C(F)(F)F)cc(=O)[nH]1)NCc1ccc2c(c1)OCO2	none
Cc1cc(N/N=C/c2cccc([N+](=O)[O-])c2)nc(-n2nc(C)cc2C)n1	none
COc1cc(N=c2ssnc2Cl)c(OC)cc1Cl	none | KCNK9 inh conf inactive | Kir2-1 spec inactive | KCNK9 uninduced inactive
COc1ccccc1C/C(N)=N/OC(=O)COc1ccccc1C	none | KCNK9 inh conf inactive | Kir2-1 spec inactive | KCNK9 uninduced inactive
COC(=O)c1c(Cc2ccccc2Cl)c[nH]c1C	none
CC[C@]12c3[nH]c4cc(-c5ccco5)ccc4c3CCN1C(=O)[C@@H](CC(=O)NCCCn1ccnc1)C[C@@H]2C(=O)N1CCN(C(=O)c2ccco2)CC1	none (no result: KCNK9 block, hERG rescue, KCNQ1 act, KCNQ1 block)
CC(=O)NC1CCCC(NC(C)=O)C1 (stereo unspecified)	none (no result: KCNK9 block, hERG rescue, KCNQ1 act, KCNQ1 block)
O=c1cc(-c2ccccc2Cl)oc2ccc([N+](=O)[O-])c(O)c12	none
COc1cc(OC)cc(-c2cc3nc4c(c(N5CCN(c6ncccn6)CC5)n3n2)CCCC4)c1	KCNK9 block -8.3, KCNK3 block -10 | KCNK9 inh conf 31% | Kir2-1 spec inactive | KCNK9 uninduced 34%
Cc1ccc(-n2nnnc2SC(C)C(N)=O)c(C)c1 (stereo unspecified)	none
Cc1cc(N/N=C/c2ccc(O)cc2O)nc(-n2nc(C)cc2C)n1	none
O=C(CCn1c(=O)c2sccc2n(CC(=O)OCc2ccccc2)c1=O)NCc1ccco1	none
CC1Cc2ccccc2N1C(=O)CNc1cccc(S(=O)(=O)N2CCCC2)c1 (stereo unspecified)	none | KCNK9 inh conf inactive | Kir2-1 spec inactive | KCNK9 uninduced inactive
Cc1ccccc1CC1(CO)CCCN(C(=O)c2cc(Cl)ccc2F)C1 (stereo unspecified)	none
COc1ccc(NC(=O)CN(C)C(=O)/C=C/c2cn(-c3ccccc3)nc2-c2ccc(C)cc2)cc1	none
O=C(NCC1CCCO1)c1cc(S(=O)(=O)N2CCCC2)c(Cl)cc1Cl (stereo unspecified)	none
C/C(=C/C=N/Nc1nc(N2CCCCC2)nc(N2CCCCC2)n1)c1ccccc1	KCNK9 block -8.7 | KCNK9 inh conf 44% | Kir2-1 spec inactive | KCNK9 uninduced inactive
CC(=O)N1CCc2cc(S(=O)(=O)N3CCOCC3)ccc21	none
CC(C)(C)OC(=O)NCCCCCc1nnc(SCc2ccccc2F)o1	none | KCNK9 inh conf inactive | Kir2-1 spec inactive | KCNK9 uninduced inactive
CCN(CC)c1ccc(/C=N/N2CCN(Cc3ccccc3Cl)CC2)c(O)c1	none
C(=C\c1nnc2c3ccccc3ncn12)/c1ccccc1	none
CCc1nc2sc3c(c2c(=S)[nH]1)CC(C)(C)OC3	none
CC(=O)c1ccc(NC(=O)C(C)N(C)CC(=O)Nc2ccc(Cl)cc2)cc1 (stereo unspecified)	none
CC(C)=CCC12Oc3cc(O)ccc3C1(O)Oc1cc3c(c(O)c1C2=O)C=CC(C)(C)O3 (stereo unspecified)	KCNK9 block -8.3 (no result: KCNK3 block) | KCNK9 inh conf inactive | Kir2-1 spec inactive | KCNK9 uninduced 24%
